ChEMBL document CHEMBL1123812, “Pyrroloisoquinoline antidepressants. 2. In-depth exploration of structure-activity relationships” (J Med Chem, 1987)
The source made the active and inactive calls.

Experiments:
Mus musculus [1] = species: Mus musculus; experiment: Gross behavioral effects ascertained in mice; D indicates significant depressant properties.; format: functional, organism-based
How it was run: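 Male Swiss Webster albino mice, 18–24 g, three per dose, given ip 1, 3, 10, 30, 100 and 300 mg/kg. Gross behaviour observed and held 4 days. Estimated LD50 range from lethality count on day 4. Scored as weak stimulant/depressant, significant stimulant, significant depressant or overt convulsant.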

Mus musculus [2] = experiment: Ability to antagonise tetrabenazine (TBZ)-induced depression measured in mice for ptosis by 10 mg/kg i.p. dose; inactive (<10% antagonism) at 30 mgjkg is represented as I-30.; format: functional, organism-based; design: dose 10 mg/kg
How it was run: (§1)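 Swiss Webster male albino mice, nonfasted, 18–24 g, 10 per dose and in saline control. Compound given ip 30 min before TBZ 32 mg/kg ip. Motor activity and ptosis scored. Response corrected by Abbott's formula when control response was 90% or less. Doses expressed as free base.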

Mus musculus [3] = experiment: (§2) Ability to antagonise intraperitoneal dose; inactive (<10% antagonism) at 30 mgjkg is represented as I-30.; format: functional, organism-based; how it was run: as §1
Rattus norvegicus [4] = experiment: Ability to inhibit the uptake of tritiated serotonin(5-HT) at 0.1 mg/kg concentration; format: functional
Rattus norvegicus [5] = species: Rattus norvegicus; experiment: Ability to inhibit the uptake of tritiated norepinephrine (NE); format: functional
How it was run: (§3)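 Male Wistar rat brain synaptosomes (P2 fraction): hypothalamus for NE, striatum for DA, cerebral cortex for 5-HT. Buffer is Tris- or HEPES-buffered salt medium with glucose, ascorbate and nialamide, pH 7.4 at 37 °C. Preincubated 10 min at 37 °C with compound. Uptake started with [3H]NE 100–300 nM, [3H]DA 50–300 nM or [3H]5-HT 100–200 nM, incubated 3 min (DA) or 6–10 min (NE, 5-HT). Blanks held on ice. Filtered, counted by scintillation.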

[6] = biological target: Sodium-dependent dopamine transporter (Rattus norvegicus) (UniProt P23977); experiment: Inhibition of tritiated dopamine (DA) uptake at 0.1 uM concentration; format: functional; how it was run: as §3
Mus musculus [7] = species: Mus musculus; experiment: Antagonism of tetrabenazine (TBZ)-induced depression measured in mice by motor activity; format: functional; details: Mus musculus; read-out: ED50
How it was run: (§4)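 Nonfasted male Swiss Webster mice, 18–24 g, ten per dose level and in saline controls. Test compound given ip 30 min before tetrabenazine 32 mg/kg ip; dose expressed as free base. Motor activity and ptosis scored. Control response ≤90% corrected by Abbott's formula.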

[8] = biological target: D(2) dopamine receptor (Rattus norvegicus) (UniProt P61169); experiment: Binding affinity towards dopamine receptor D2 at 1.0 uM concentration
How it was run: (§5)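 Rat brain crude synaptic membranes in 20 mM NaHEPES pH 7.5. Ligands: α1 cortex […] 0.4 nM, nonspecific with (-)-NE 100 μM, 30 min at 25 °C. […] D2 striatum [3H]spiperone 0.05 nM with (+)-butaclamol 1 μM, 45 min at 37 °C. S1 cortex [3H]5-HT 1 nM plus glutathione and MgCl2, with 5-HT 10 μM, 20 min at 37 °C. […] Samples filtered on GF/B and counted.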

Mus musculus [9] = species: Mus musculus; experiment: Antagonism of tetrabenazine (TBZ)-induced depression in mice measured for ptosis; format: functional; details: Mus musculus; read-out: ED50; how it was run: as §4
[10] = biological target: Serotonin 1 (5-HT1) receptor (Rattus norvegicus) (UniProt P28564+P30940+P19327+P28565); experiment: Binding affinity towards serotonin S1 receptor at 1.0 uM; format: protein assay; how it was run: as §5
Mus musculus [11] = species: Mus musculus; experiment: Gross behavioral effects ascertained in mice; W indicates weak stimulant or depressant activity of little significance.; format: functional, organism-based
How it was run: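 Male Swiss Webster mice, 18–24 g, three per dose, given ip doses of 1, 3, 10, 30, 100 and 300 mg/kg. Observed for gross behavior and held for 4 days. Scored as weak (W), stimulant (S), depressant (D) or convulsant (C).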

[12] = biological target: Sodium-dependent serotonin transporter (Rattus norvegicus) (UniProt P31652); experiment: Inhibition of tritiated serotonin(5-HT) uptake at 0.1 uM concentration; format: functional; how it was run: as §3
[13] = biological target: Serotonin 2 (5-HT2) receptor (Rattus norvegicus) (UniProt P30994+P08909+P14842); experiment: (§6) Binding affinity towards 5-hydroxytryptamine 2 receptor at 1.0 uM concentration; format: protein assay; how it was run: as §5
Rattus norvegicus [14] = species: Rattus norvegicus; experiment: Ability to inhibit the uptake of tritiated serotonin(5-HT) at 1 uM concentration; format: functional
How it was run: (§7)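 Rat synaptosomal uptake as above: striatal P2 for [3H]DA (50–300 nM, 3 min) and cortical P2 for [3H]5-HT (100–200 nM, 6 min). 37 °C after 10-min preincubation with compound. […] Blanks incubated in ice water. Filter-retained tritium counted by liquid scintillation.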

Rattus norvegicus [15] = species: Rattus norvegicus; experiment: Ability to inhibit the uptake of tritiated norepinephrine (NE) at 0.1 uM concentration; format: functional; how it was run: as §3
Rattus norvegicus [16] = species: Rattus norvegicus; experiment: Ability to inhibit the uptake of tritiated dopamine (DA) at 1 uM concentration; format: functional; how it was run: as §7
[17] = biological target: Serotonin 2 (5-HT2) receptor (Rattus norvegicus, UniProt P30994+P08909+P14842); experiment: as §6; format: protein assay
[18] = biological target: Sodium-dependent dopamine transporter (Rattus norvegicus, UniProt P23977); experiment: Inhibition of the uptake of tritiated dopamine (DA) in rat synaptosomes; format: subcellular, Brain
[19] = biological target: Norepinephrine transporter (Rattus norvegicus, UniProt Q9WTR4); experiment: Inhibition of uptake of tritiated norepinephrine (NE) in rat synaptosomes; format: subcellular, Brain
Mus musculus [20] = experiment: as §2; format: functional, organism-based; how it was run: as §4; remark: listed apart in the source
Rattus norvegicus [21] = species: Rattus norvegicus; experiment: Ability to inhibit the uptake of tritiated serotonin(5-HT) %inhibition; format: functional
How it was run: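 Rat brain synaptosomes (male Wistar P2 fraction) from hypothalamus (NE), striatum (DA) or cerebral cortex (5-HT), in Tris or HEPES Krebs-type medium with nialamide, pH 7.4. Preincubation 10 min at 37 °C with compound. Then [3H]NE 100–300 nM, [3H]DA 50–300 nM or [3H]5-HT 100–200 nM added for 3 min (DA) or 6–10 min (NE, 5-HT). Blanks kept on ice. Filtration and scintillation counting. Percent inhibition at 0.100 μM when weak.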

Mus musculus [22] = experiment: Ability to antagonise intraperitoneal dose; inactive (<10% antagonism) at 30 mg/kg is represented as I-30.; format: functional, organism-based; design: dose 30 mg/kg; how it was run: as §4
[23] = biological target: Norepinephrine transporter (Rattus norvegicus) (UniProt Q9WTR4); experiment: Ability to inhibit the uptake of [3H]norepinephrine (NE) 0.1 uM concentration at rat brain synaptosomes; format: functional, subcellular; how it was run: as §3
Rattus norvegicus [24] = species: Rattus norvegicus; experiment: Ability to inhibit the uptake of tritiated dopamine (DA) 0.1 uM concentration; format: functional; how it was run: as §3
[25] = biological target: Sodium-dependent serotonin transporter (Rattus norvegicus) (UniProt P31652); experiment: Ability to inhibit the uptake of [3H]- serotonin(5-HT) 0.1 uM concentration at rat brain synaptosomes; format: functional, subcellular; how it was run: as §3

Chain of Sodium-dependent serotonin transporter (Rattus norvegicus) (P31652 whole entry): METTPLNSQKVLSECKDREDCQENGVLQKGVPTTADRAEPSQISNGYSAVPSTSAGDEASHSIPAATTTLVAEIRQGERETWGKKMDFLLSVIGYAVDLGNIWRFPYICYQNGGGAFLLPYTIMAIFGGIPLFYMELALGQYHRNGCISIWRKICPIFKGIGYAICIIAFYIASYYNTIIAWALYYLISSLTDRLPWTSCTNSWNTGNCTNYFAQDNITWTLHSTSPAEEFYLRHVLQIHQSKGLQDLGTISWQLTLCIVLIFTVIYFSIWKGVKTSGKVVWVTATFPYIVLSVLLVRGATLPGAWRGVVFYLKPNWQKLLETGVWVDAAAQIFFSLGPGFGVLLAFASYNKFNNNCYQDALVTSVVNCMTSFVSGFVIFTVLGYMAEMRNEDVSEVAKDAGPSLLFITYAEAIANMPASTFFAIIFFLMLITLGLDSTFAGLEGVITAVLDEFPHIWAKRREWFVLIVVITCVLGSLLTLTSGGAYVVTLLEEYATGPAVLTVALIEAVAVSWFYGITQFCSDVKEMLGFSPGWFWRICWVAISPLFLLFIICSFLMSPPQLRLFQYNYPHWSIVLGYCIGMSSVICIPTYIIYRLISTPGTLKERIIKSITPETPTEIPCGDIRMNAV
Chain of Norepinephrine transporter (Q9WTR4 whole entry): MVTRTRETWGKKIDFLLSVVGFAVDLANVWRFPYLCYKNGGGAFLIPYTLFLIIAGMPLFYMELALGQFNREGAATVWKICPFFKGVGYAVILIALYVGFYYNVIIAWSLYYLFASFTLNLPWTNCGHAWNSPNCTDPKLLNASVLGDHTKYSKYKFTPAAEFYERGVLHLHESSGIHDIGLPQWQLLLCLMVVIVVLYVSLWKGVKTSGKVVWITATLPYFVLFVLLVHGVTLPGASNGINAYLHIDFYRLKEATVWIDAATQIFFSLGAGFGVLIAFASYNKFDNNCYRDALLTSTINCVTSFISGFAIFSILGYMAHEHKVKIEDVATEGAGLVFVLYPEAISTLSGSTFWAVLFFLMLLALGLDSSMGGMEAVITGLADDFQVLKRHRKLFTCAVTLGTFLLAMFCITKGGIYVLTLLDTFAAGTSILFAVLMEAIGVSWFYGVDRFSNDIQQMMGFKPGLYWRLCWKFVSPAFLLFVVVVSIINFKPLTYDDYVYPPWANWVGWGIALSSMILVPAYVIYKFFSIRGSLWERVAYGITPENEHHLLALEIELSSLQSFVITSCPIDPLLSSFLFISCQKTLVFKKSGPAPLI
Chain of Norepinephrine transporter (Rattus norvegicus) (Q9WTR4 as listed by the source): as the sequence (Q9WTR4 whole entry) above
Chain of D(2) dopamine receptor (Rattus norvegicus) (P61169 whole entry): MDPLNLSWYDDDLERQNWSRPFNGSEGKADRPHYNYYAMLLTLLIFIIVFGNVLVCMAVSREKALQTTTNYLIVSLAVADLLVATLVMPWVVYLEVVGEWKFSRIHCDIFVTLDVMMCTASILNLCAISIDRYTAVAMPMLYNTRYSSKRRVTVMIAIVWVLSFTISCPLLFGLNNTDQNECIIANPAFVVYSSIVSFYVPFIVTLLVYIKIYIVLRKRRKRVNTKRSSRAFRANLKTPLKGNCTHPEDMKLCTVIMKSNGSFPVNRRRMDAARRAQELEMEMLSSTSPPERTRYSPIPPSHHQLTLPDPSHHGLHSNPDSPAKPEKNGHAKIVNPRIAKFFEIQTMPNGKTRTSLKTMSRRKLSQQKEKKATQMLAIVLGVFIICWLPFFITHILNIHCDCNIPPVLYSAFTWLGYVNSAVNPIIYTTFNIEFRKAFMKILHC
Chain of Sodium-dependent dopamine transporter (Rattus norvegicus) (P23977 whole entry): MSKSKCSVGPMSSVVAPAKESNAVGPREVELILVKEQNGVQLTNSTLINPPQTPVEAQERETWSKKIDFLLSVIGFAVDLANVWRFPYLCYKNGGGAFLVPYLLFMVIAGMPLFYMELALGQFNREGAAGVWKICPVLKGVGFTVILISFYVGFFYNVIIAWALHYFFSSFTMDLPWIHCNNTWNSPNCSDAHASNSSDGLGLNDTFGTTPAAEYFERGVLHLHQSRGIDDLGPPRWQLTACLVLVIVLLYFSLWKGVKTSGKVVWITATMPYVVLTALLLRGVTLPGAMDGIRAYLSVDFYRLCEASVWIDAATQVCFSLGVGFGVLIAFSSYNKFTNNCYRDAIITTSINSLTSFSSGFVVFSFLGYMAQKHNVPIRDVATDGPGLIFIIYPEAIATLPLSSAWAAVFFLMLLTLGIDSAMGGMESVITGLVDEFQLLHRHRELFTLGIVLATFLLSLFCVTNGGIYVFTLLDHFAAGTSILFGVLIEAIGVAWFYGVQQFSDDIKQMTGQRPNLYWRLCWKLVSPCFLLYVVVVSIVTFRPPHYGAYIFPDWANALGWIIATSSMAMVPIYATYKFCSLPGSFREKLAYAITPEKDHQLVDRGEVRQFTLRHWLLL
Chain of Sodium-dependent dopamine transporter (P23977 whole entry): as above
Chain of Serotonin 2 (5-HT2) receptor (Rattus norvegicus) (P08909 whole entry, looked up): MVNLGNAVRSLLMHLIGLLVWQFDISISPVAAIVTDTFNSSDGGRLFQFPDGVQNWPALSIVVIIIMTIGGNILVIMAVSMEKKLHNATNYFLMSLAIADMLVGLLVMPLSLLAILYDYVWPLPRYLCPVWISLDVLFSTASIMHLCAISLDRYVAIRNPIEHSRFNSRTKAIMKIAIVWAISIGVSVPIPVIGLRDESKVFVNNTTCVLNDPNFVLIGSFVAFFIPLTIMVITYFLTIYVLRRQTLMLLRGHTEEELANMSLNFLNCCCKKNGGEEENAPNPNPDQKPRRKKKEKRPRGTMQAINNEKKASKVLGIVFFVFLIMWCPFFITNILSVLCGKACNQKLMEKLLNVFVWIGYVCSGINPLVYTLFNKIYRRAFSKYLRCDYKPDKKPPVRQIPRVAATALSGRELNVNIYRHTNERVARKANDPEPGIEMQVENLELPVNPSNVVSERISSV
Chain of Serotonin 2 (5-HT2) receptor (Rattus norvegicus) (P14842 whole entry, looked up): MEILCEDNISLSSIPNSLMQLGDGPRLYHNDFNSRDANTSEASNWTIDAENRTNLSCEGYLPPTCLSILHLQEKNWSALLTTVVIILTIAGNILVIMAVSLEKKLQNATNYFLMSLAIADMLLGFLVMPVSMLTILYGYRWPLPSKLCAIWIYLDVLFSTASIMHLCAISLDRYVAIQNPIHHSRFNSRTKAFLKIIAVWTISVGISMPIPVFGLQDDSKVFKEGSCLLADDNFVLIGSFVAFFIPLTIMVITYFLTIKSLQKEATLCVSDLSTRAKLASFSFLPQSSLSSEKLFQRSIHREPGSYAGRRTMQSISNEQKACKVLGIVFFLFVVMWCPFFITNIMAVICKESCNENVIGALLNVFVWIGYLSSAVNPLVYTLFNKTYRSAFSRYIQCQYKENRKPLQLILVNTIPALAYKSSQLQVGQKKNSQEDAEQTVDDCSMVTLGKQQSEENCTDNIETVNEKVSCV
Chain of Serotonin 2 (5-HT2) receptor (Rattus norvegicus) (P30994 whole entry, looked up): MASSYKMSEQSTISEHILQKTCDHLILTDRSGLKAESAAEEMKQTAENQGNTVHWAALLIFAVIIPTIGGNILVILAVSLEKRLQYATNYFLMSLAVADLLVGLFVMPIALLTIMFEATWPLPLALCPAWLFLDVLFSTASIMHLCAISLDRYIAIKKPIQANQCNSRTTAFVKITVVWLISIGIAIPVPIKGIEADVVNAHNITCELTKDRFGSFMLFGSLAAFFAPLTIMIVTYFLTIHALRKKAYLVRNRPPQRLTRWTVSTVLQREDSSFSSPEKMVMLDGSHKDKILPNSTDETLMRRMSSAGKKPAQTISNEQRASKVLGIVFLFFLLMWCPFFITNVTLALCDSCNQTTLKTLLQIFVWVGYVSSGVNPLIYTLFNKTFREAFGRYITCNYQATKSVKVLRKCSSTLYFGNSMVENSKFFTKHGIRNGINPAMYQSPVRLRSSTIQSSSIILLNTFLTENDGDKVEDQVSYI

For c1ccc([C@@H]2CN3CCC[C@H]3c3ccsc32)cc1, the behavior (Mus musculus [1]) was “Significant depressant”, the ED50 (Mus musculus [2]) was “inactive” and the ED50 (Mus musculus [3]) was “inactive”. For the same compound, the inhibition in vivo at 0.1 mg/kg (Rattus norvegicus [4]) was 28%.
With Br.Fc1ccc([C@@H]2CN3CCC[C@H]3c3cc(F)ccc32)cc1 the Ki (Rattus norvegicus [5]) was ~100 nM, the inhibition [6] was 38% and the ED50 (Mus musculus [7]) was > 60 mg/kg. It also gave an inhibition [8] of 48%, an ED50 (Mus musculus [9]) of 1.6 mg/kg and an inhibition [10] of -9%. The behavior (Mus musculus [11]) was “Partial stimulant”, the inhibition [12] was 21% and the inhibition [13] was 5%.
Clc1ccc([C@@H]2CN3CCC[C@H]3c3ccccc32)c(Cl)c1 was tested, and the Inhibition (Rattus norvegicus [14]) was 52%, the Inhibition (Rattus norvegicus [15]) was 31% and the Inhibition (Rattus norvegicus [16]) was 34%.
With O=C(Nc1ccccc1)Nc1ccc([C@@H]2CN3CCC[C@H]3c3ccccc32)cc1 the Ki [17] was 54 nM, the Ki [18] was 9.8 nM and the ED50 (Mus musculus [7]) was > 60 mg/kg. For the same compound, the ED50 (Mus musculus [9]) was 10 mg/kg and the Ki [19] was 41.3 nM.
With Br.c1csc([C@@H]2CN3CCC[C@H]3c3ccsc32)c1 the behavior (Mus musculus [1]) was “Significant depressant”, the ED50 (Mus musculus [20]) was “inactive” and the Inhibition (Rattus norvegicus [21]) was 2%. The ED50 (Mus musculus [22]) was “inactive”.
For c1ccc([C@@H]2CN3CCCC[C@H]3c3ccccc32)cc1, the inhibition [23] was 27%, the Ki (Rattus norvegicus [24]) was 1000 nM and the inhibition [25] was 11%. The behavior (Mus musculus [11]) was “Weak”.
